Here are results for 8 molecules from ChEMBL document CHEMBL4732273, “In Silico Targeting of the Long Noncoding RNA MALAT1” (ACS Med Chem Lett, 2021).

A word on the Kd: it is the free concentration of one partner at which half of the binding sites on the other are occupied at equilibrium, for simple one-to-one binding. A lower Kd goes with a tighter complex.

The structures appear in SMILES notation. Activity calls are given as the source filed them. The calls are words filed in the database; no cut-off is given here.

One assay deals with tRNA. Kind of assay: Binding affinity to biotinylated-tRNA (unknown origin) at 200 uM measured after 120 secs by Surface plasmon resonance analysis. The assay is classed as nucleic-acid assay. The conditions noted are these: time 120.0 sec. In outline: (§1)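 The RNA was 3′-biotinylated by ligating pCp-biotin with T4 RNA ligase 1 after dephosphorylation, then immobilized on the SPR chip at 300 RU. Compounds were injected as 50 μL at 200 μM at a 20 μL/min flow rate, followed by 60 s of dissociation. Biotinylated tRNA was immobilized and run the same way as the negative-control surface.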
Background: Surface plasmon resonance follows binding to a sensor surface in real time, without labels.

A short description of assay [1]: Binding affinity to biotinylated-MALAT1 RNA (unknown origin) at 200 uM measured after 140 secs by Surface plasmon resonance analysis. The settings on record: time 140.0 sec. The gist of the method: as §1
The nature of assay [2]: Binding affinity to biotinylated-MALAT1 RNA (unknown origin) by Surface plasmon resonance analysis. The gist of the method: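 Surface plasmon resonance on MALAT1 RNA that was 3′-biotinylated by pCp-biotin ligation with T4 RNA ligase 1 and immobilized at 300 RU. Compound was flowed at 20 μL/min with 60 s of dissociation. A biotinylated tRNA surface served as the negative control. The dissociation constant was derived from the SPR sensorgram analysis.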

Take `CCN1CCCC1CNC(=O)CCC1CCN(Cc2cc3ccccc3s2)CC1` (stereo unspecified): the result (in the assay with tRNA; in assay [1]) was Active.

In assay [2], `NS(=O)(=O)c1ccc(CNC2CCC3(CCNCC3)CC2)cc1` had a dissociation constant (Kd) of 400 µM. In addition, the outcome in the assay on tRNA was inactive. Moreover, the result in assay [1] was Active.

In the case of `Cc1ccc(NC(=O)NCC2CCCN(C3CCN(C)CC3)C2)cc1` (stereo unspecified), the result (in the assay on tRNA; in assay [1]) was Active.

Consider `NCC1Cc2cccc(-c3cc4c(cc3C(N)=O)OCO4)c2O1` (stereo unspecified), for which the outcome (in the assay on tRNA; in assay [1]) was Active.

Consider `c1ccc2sc(C3CCCN(Cc4cc5n(n4)CCCNC5)C3)nc2c1` (stereo unspecified), for which the result in the assay with tRNA was inactive. For the same molecule, the result in assay [1] was Active.

`CN1CCC(O)(Cn2cnc3ccc(F)cc3c2=O)CC1`: the outcome with tRNA was inactive. The result in assay [1] was Active.

Take `O=C(c1cc(=O)[nH]c2cc(F)ccc12)N1CCCC(N2CCCC2)C1` (stereo unspecified): in assay [1], the result was Active.

`COc1ncccc1CN1CCN(c2ccc(C(N)=O)cc2)CC1`: the outcome (with tRNA; in assay [1]) was Active.
